pEC50, pIC50: −log10 of the molar value. Calls of active or inactive are those of the source. No cut-off for these calls is given here.
Legend:
[1] = test system: Mus musculus; assay: Prodrug activation in BALB/c mouse assessed as 3-(tert-butyl)-1-cyclohexyl-1-(6-((2R,3R,4R,5S)-3,4,5-trihydroxy-2-(hydroxymethyl)piperidin-1-yl)hexyl)urea Cmax at 5 mg/kg, iv as bolus administration by LC-MS/MS analysis; type: organism-based; design: dose 5 mg/kg, route intravenous; settings: in vivo
Summary of the method: (§1)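 Male BALB/c mice dosed with the prodrugs or the parent orally (25 or 100 mg/kg) or intravenously (5 mg/kg). The parent compound was quantified in plasma and PK parameters were derived from it. The first sampling point was 5 min post-dose, and prodrugs were tracked up to 4 h.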

[2] = Inhibition of pig liver endoplasmic reticulum alpha glucosidase-2 using 4-methylumbelliferyl-alpha-D-glucoside as substrate measured after 60 mins by fluorescence analysis; design: species or system Sus scrofa
[3] = Prodrug activation in human intestinal S9 fraction assessed as 3-(tert-butyl)-1-cyclohexyl-1-(6-((2R,3R,4R,5S)-3,4,5-trihydroxy-2-(hydroxymethyl)piperidin-1-yl)hexyl)urea formation by measuring prodrug remaining at 200 uM measured after 1 hr in presence or absence of NADPH by LC-MS/MS analysis; design: species or system Intestine; settings: s9, 1 h
Summary of the method: (§2)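 Compounds incubated with intestinal S9 fraction for 1 h. Percent prodrug remaining and percent conversion to the parent were measured.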

[4] = test system: Mus musculus; assay: Prodrug activation in BALB/c mouse assessed as 3-(tert-butyl)-1-cyclohexyl-1-(6-((2R,3R,4R,5S)-3,4,5-trihydroxy-2-(hydroxymethyl)piperidin-1-yl)hexyl)urea Cmax at 100 mg/kg, po administered as single dose by LC-MS/MS analysis; type: organism-based; design: dose 100 mg/kg, route oral; settings: in vivo; summary of the method: as §1
[5] = Metabolic stability in mouse plasma assessed as parent compound remaining at 5 uM measured after 2 hrs by LC-MS/MS analysis; type: ADME, cell-free; settings: read-out: Stability
Summary of the method: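 Compounds incubated in human or mouse plasma for 2 h. Percent remaining and percent conversion to the parent were determined.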

[6] = test system: Mus musculus; assay: Prodrug activation in BALB/c mouse assessed as 3-(tert-butyl)-1-cyclohexyl-1-(6-((2R,3R,4R,5S)-3,4,5-trihydroxy-2-(hydroxymethyl)piperidin-1-yl)hexyl)urea Tmax at 25 mg/kg, po administered as single dose by LC-MS/MS analysis; type: organism-based; settings: in vivo; summary of the method: as §1
[7] = test system: Mus musculus; assay: Prodrug activation in BALB/c mouse assessed as 3-(tert-butyl)-1-cyclohexyl-1-(6-((2R,3R,4R,5S)-3,4,5-trihydroxy-2-(hydroxymethyl)piperidin-1-yl)hexyl)urea Tmax at 5 mg/kg, iv as bolus administration by LC-MS/MS analysis; type: organism-based; settings: in vivo; summary of the method: as §1
[8] = test system: Mus musculus; assay: Prodrug activation in BALB/c mouse assessed as 3-(tert-butyl)-1-cyclohexyl-1-(6-((2R,3R,4R,5S)-3,4,5-trihydroxy-2-(hydroxymethyl)piperidin-1-yl)hexyl)urea Cmax at 25 mg/kg, po administered as single dose by LC-MS/MS analysis; type: organism-based; design: dose 25 mg/kg, route oral; settings: in vivo; summary of the method: as §1
[9] = test system: Mus musculus; assay: Prodrug activation in BALB/c mouse assessed as 3-(tert-butyl)-1-cyclohexyl-1-(6-((2R,3R,4R,5S)-3,4,5-trihydroxy-2-(hydroxymethyl)piperidin-1-yl)hexyl)urea half life at 100 mg/kg, po administered as single dose by LC-MS/MS analysis; type: organism-based; settings: in vivo; summary of the method: as §1
[10] = Stability in simulated gastric fluid assessed as parent compound remaining at 5 uM measured after 4 hrs by LC-MS/MS analysis
Summary of the method: (§3)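 Chemical stability assessed by incubation in simulated gastric fluid and simulated intestinal fluid; percent of compound remaining was measured.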

[11] = Prodrug activation in mouse intestinal S9 fraction assessed as 3-(tert-butyl)-1-cyclohexyl-1-(6-((2R,3R,4R,5S)-3,4,5-trihydroxy-2-(hydroxymethyl)piperidin-1-yl)hexyl)urea formation by measuring prodrug remaining at 200 uM measured after 1 hr in presence or absence of NADPH by LC-MS/MS analysis; design: species or system Intestine; settings: s9, 1 h; summary of the method: as §2
[12] = test system: Mus musculus; assay: Prodrug activation in BALB/c mouse assessed as 3-(tert-butyl)-1-cyclohexyl-1-(6-((2R,3R,4R,5S)-3,4,5-trihydroxy-2-(hydroxymethyl)piperidin-1-yl)hexyl)urea half life at 25 mg/kg, po administered as single dose by LC-MS/MS analysis; type: organism-based; settings: in vivo; summary of the method: as §1
[13] = Apparent permeability of the compound across basolateral side to apical side in human Caco2 cells assessed as drug recovery at 5 uM measured after 2 hrs by LC-MS/MS analysis; type: ADME, cell-based; settings: Caco-2, read-out: Drug recovery
[14] = Metabolic stability in pooled mouse liver microsomes assessed as parent compound remaining at 200 uM measured after 60 mins by LC-MS/MS analysis; type: ADME, microsome; settings: liver microsomes, read-out: Stability
Summary of the method: (§4)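 Prodrugs or parent incubated in pooled human or mouse liver microsomes for up to 60 min, with or without cofactor. Percent remaining and percent conversion to the parent were measured.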

[15] = Prodrug activation in simulated intestinal fluid assessed as 3-(tert-butyl)-1-cyclohexyl-1-(6-((2R,3R,4R,5S)-3,4,5-trihydroxy-2-(hydroxymethyl)piperidin-1-yl)hexyl)urea formation at 5 uM measured after 4 hrs by LC-MS/MS analysis; summary of the method: as §3
[16] = Prodrug activation in simulated gastric fluid assessed as 3-(tert-butyl)-1-cyclohexyl-1-(6-((2R,3R,4R,5S)-3,4,5-trihydroxy-2-(hydroxymethyl)piperidin-1-yl)hexyl)urea formation at 5 uM measured after 4 hrs by LC-MS/MS analysis; summary of the method: as §3
[17] = test system: Mus musculus; assay: Prodrug activation in BALB/c mouse assessed as 3-(tert-butyl)-1-cyclohexyl-1-(6-((2R,3R,4R,5S)-3,4,5-trihydroxy-2-(hydroxymethyl)piperidin-1-yl)hexyl)urea AUC(0 to infinity) at 25 mg/kg, po administered as single dose by LC-MS/MS analysis; type: organism-based; design: dose 25 mg/kg, time infinity, route oral; settings: in vivo
[18] = species on record: Bos taurus; assay: Inhibition of endoplasmic reticulum alpha-glucosidase in MDBK cells infected with Bovine Viral Diarrhea virus assessed as reduction in BVDV envelope glycoprotein E2 level at 3 to 100 uM by immunoblot analysis; type: cell-based
Summary of the method: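 MDBK cells infected with BVDV, then treated with various concentrations of the compounds. Cell lysates were run on SDS-PAGE and immunoblotted for the E2 envelope glycoprotein, looking for a mobility shift and lower intensity, with β-actin as internal control.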

[19] = Stability in simulated intestinal fluid assessed as parent compound remaining at 5 uM measured after 4 hrs by LC-MS/MS analysis; summary of the method: as §3
[20] = Metabolic stability in pooled human liver microsomes assessed as parent compound remaining at 200 uM measured after 60 mins in presence of NADPH and UDPGA by LC-MS/MS analysis; type: ADME, microsome; settings: read-out: Stability; summary of the method: as §4
[21] = Half life in pooled mouse liver microsomes at 200 uM by LC-MS/MS analysis; type: ADME, microsome; settings: liver microsomes; summary of the method: as §4
[22] = Metabolic stability in pooled mouse liver microsomes assessed as parent compound remaining at 200 uM measured after 60 mins in presence of NADPH and UDPGA by LC-MS/MS analysis; type: ADME, microsome; settings: read-out: Stability; summary of the method: as §4
[23] = Inhibition of endoplasmic reticulum alpha-glucosidase in human Huh7.5 cells infected with DENV assessed as reduction in viral growth by measuring DENV RNA level by qRT-PCR method; type: cell-based
Summary of the method: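 Huh7.5 cells infected with dengue virus and treated with a concentration series of the compounds (n = 4). DENV RNA was quantified by qRT-PCR and the EC50 was calculated.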

[24] = test system: Mus musculus; assay: Prodrug activation in BALB/c mouse assessed as 3-(tert-butyl)-1-cyclohexyl-1-(6-((2R,3R,4R,5S)-3,4,5-trihydroxy-2-(hydroxymethyl)piperidin-1-yl)hexyl)urea AUC(0 to infinity) at 5 mg/kg, iv as bolus administration by LC-MS/MS analysis; type: organism-based; design: dose 5 mg/kg, route intravenous, time infinity; settings: in vivo

SMILES | Cmax [1] | pIC50 [2] | Stability [3] | Cmax [4] | remaining at 2 h, 5 µM [5] | Tmax [6] | Tmax [7] | Cmax [8] | t1/2 [9] | Stability [10] | Stability [11] | t1/2 [12] | recovery at 2 h, 5 µM [13] | remaining at 1 h, 200 µM [14] | Drug metabolism [15] | Drug metabolism [16] | AUC [17] | inhibition [18] | Stability [19] | remaining at 1 h, 200 µM [20] | further results
CC(=O)OC[C@@H]1[C@@H](OC(C)=O)[C@H](OC(C)=O)[C@@H](OC(C)=O)CN1CCCCCCN(C(=O)NC(C)(C)C)C1CCCCC1 | 463 ng/mL | < 4.00 | < 50% | 1597 ng/mL | 0% | 15 min | 15 min | 375 ng/mL | 43.2 min | 94% | < 50% | 84 min | 42% | 0% | 0% | 0% | 359 ng·mL·h | Active | 91% | 0% | half-life at 200 µM [21]: 2 min; remaining at 1 h, 200 µM [22]: 0%; pEC50 [23]: 4.81; AUC [24]: 368 ng·mL·h
CC(C)C(=O)OC[C@@H]1[C@@H](OC(=O)C(C)C)[C@H](OC(=O)C(C)C)[C@@H](OC(=O)C(C)C)CN1CCCCCCN(C(=O)NC(C)(C)C)C1CCCCC1 | 1213 ng/mL | < 4.00 | < 50% | 195 ng/mL | 0% | 30 min | 4.98 min | 104 ng/mL | 70.8 min | 108% | < 50% | 34.8 min | < 60% | 7% | 0% | 0% | 197 ng·mL·h | Active | 90% | 2% | half-life at 200 µM [21]: 14 min; remaining at 1 h, 200 µM [22]: 5%; pEC50 [23]: 4.02; AUC [24]: 569 ng·mL·h
CCCC(=O)OC[C@@H]1[C@@H](OC(=O)CCC)[C@H](OC(=O)CCC)[C@@H](OC(=O)CCC)CN1CCCCCCN(C(=O)NC(C)(C)C)C1CCCCC1 | 15733 ng/mL | < 4.00 | < 50% | 998 ng/mL | 0% | 15 min | 4.98 min | 319 ng/mL | 137 min | 89% | < 50% | 103 min | < 60% | 12% | 0% | 0% | 529 ng·mL·h | Active | 72% | 4% | half-life at 200 µM [21]: 20 min; remaining at 1 h, 200 µM [22]: 10%; pEC50 [23]: 4.79; AUC [24]: 2288 ng·mL·h
